Results published in ChEMBL document CHEMBL3603808, “Discovery and structure of a new inhibitor scaffold of the autophagy initiating kinase ULK1” (Bioorg Med Chem, 2015).
Activity calls are given as the source filed them. No cut-off for these calls is given here.

Key:
HeLa = assay: Inhibition of autophagy in human HeLa cells assessed as induction of LC3-I protein accumulation at 4 uM incubated for 24 hrs by immunoblotting method; format: functional, cell-based
Summary of the method: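 HeLa cells were grown in DMEM with 10% FBS to about 50% confluency, then given 4 µM compound or DMSO for 24 h. Cold-PBS wash, lysis in TBS pH 7.6 with 1% Triton-X, 0.2% SDS and protease/phosphatase inhibitors. Lysates were protein-normalized and immunoblotted for LC3-I/LC3-II, with actin as loading control.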

[1] = target: T1, Serine/threonine-protein kinase ULK2 (Homo sapiens, UniProt Q8IYT8); assay: Inhibition of SUMO-tagged ULK2 (unknown origin) kinase domain expressed in KRX cells using [32P]-gamma-ATP and myelin basic protein substrate incubated for 7 mins; format: single protein
T1 sequence (Q8IYT8 whole entry): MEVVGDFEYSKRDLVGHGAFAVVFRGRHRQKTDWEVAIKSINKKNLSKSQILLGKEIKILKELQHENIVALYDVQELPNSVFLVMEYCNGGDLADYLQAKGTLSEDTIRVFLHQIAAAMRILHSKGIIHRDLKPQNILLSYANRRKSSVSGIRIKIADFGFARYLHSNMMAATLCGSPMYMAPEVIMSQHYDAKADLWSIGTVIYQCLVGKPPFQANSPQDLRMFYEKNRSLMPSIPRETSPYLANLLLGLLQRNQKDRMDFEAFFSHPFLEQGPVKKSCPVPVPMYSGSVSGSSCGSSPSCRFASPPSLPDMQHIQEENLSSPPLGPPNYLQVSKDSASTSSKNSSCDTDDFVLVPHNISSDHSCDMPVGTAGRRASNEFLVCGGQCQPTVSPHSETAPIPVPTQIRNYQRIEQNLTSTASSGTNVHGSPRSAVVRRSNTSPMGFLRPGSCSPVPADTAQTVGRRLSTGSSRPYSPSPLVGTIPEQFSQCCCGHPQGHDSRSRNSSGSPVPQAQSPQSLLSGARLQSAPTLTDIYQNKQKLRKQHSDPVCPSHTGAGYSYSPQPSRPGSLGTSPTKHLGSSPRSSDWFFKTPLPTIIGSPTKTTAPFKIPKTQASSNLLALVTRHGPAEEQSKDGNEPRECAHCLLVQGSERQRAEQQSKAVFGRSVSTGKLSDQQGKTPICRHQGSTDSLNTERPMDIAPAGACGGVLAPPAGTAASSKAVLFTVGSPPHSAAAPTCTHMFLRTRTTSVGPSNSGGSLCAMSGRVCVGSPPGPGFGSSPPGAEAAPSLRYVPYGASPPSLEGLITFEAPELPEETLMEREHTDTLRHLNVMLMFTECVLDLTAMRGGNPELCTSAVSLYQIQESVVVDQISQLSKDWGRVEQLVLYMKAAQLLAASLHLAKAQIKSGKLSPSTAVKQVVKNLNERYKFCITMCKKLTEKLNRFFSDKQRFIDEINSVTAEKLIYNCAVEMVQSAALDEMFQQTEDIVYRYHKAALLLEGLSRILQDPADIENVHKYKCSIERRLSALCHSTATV
Summary of the method: (§1)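 Enzyme at 5 nM with 50 µM cold ATP, 0.05 µCi/µl 32P-γ-ATP and 20 µM myelin basic protein as substrate. Reactions were spotted onto nitrocellulose, washed three times in 1% phosphoric acid, dried and imaged by phosphorimager. IC50 from curve fitting; duplicate.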

[2] = target: T2, Serine/threonine-protein kinase ULK1 (Homo sapiens, UniProt O75385); assay: Inhibition of SUMO-tagged ULK1 (unknown origin) kinase domain expressed in KRX cells using [32P]-gamma-ATP and myelin basic protein substrate incubated for 7 mins; format: cell-based; summary of the method: as §1
T2 sequence (O75385 whole entry): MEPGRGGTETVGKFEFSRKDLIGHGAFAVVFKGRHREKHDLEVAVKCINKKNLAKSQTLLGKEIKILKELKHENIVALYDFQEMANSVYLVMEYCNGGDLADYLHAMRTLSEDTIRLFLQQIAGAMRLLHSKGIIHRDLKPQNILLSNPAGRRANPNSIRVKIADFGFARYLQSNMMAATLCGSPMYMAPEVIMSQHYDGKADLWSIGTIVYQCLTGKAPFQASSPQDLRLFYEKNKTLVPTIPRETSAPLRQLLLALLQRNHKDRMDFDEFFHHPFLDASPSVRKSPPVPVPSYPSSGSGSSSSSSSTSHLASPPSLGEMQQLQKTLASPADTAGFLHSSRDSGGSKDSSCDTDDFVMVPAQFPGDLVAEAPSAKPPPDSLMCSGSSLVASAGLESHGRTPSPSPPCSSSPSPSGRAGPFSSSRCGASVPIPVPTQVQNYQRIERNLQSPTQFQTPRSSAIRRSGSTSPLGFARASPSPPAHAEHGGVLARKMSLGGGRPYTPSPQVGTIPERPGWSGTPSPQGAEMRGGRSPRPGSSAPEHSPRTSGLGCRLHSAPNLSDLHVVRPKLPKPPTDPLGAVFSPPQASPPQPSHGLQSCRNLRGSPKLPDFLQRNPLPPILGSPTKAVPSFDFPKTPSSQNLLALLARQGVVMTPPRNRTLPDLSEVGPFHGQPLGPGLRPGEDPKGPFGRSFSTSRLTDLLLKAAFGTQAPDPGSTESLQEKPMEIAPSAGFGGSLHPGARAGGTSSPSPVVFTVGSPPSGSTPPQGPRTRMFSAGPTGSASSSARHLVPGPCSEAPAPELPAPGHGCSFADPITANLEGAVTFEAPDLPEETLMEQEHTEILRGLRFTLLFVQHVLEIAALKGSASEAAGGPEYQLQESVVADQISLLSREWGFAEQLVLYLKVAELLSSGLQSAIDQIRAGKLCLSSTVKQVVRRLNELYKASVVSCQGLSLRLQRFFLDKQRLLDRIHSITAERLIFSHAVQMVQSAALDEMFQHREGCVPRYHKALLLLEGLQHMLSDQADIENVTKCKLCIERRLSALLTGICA

[3] = target: T3, 3-phosphoinositide-dependent protein kinase 1 (Homo sapiens, UniProt O15530); assay: Inhibition of recombinant PDK1 (unknown origin) using PDK1tide substrate incubated for 7 mins
T3 sequence (O15530 whole entry): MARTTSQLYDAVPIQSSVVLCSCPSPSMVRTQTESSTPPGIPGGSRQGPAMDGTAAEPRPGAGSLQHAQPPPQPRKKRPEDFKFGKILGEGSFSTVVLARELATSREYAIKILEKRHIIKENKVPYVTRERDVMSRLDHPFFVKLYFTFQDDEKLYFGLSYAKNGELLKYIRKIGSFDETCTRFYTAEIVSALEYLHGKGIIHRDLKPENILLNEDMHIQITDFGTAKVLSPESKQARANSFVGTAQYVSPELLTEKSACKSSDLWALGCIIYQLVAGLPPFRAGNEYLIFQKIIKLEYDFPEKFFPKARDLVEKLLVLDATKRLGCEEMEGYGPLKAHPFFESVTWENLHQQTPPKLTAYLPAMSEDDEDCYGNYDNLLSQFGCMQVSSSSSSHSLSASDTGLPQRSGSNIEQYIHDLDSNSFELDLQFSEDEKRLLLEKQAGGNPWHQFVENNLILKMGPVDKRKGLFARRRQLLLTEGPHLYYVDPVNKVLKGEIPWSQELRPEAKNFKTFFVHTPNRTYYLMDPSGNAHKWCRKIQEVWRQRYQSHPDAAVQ
Summary of the method: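 Recombinant PDK1 at 5 nM with 50 µM synthetic PDK1tide in 50 mM HEPES pH 7.5, 10 mM MgCl2, 1 mg/ml BSA, 0.02% Triton-X and 50 µM DTT. Stopped after 7 min by spotting onto nitrocellulose, washed three times in 1% phosphoric acid and phosphorimaged. IC50 from curve fitting; duplicate.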

O=C(NCCCNc1nc(Nc2cccc(NC(=O)N3CCCC3)c2)ncc1I)C1CC1
Activity (HeLa): Active
IC50 [1]: 200 nM
IC50 [2]: 67 nM
IC50 [3]: 56 nM

O=C(NCCCNc1nc(Nc2cccc(NC(=O)N3CCCC3)c2)ncc1I)c1cccs1 [BX-795]
Activity (HeLa): Active
IC50 [1]: 310 nM
IC50 [2]: 87 nM
IC50 [3]: 65 nM

O=C(NCCCNc1nc(Nc2cccc(CN3CCOCC3)c2)ncc1C1CC1)C1CCC1
Activity (HeLa): Active
IC50 [3]: 421 nM
